Results taken from PMC4839290 (Journal of medicinal chemistry, 2015).
“Also recorded” adds a separate entry of the source.

What was measured:
human mGlu1 WT receptor [1] = molecular target: T1, human mGlu1 WT receptor (Homo sapiens, UniProt Q13255); experiment: Calcium mobilization mGlu1 assay; type: cell-based
hmGlu4 = hmGlu4 (Homo sapiens, UniProt Q14833); experiment: Calcium mobilization assay, mGlu4 PAM activity; type: cell-based; details: n = 3 in triplicate
rat mGlu1 WT receptors = rat mGlu1 WT receptors (Rattus norvegicus, UniProt P23385); experiment: Calcium mobilization concentration-response curves on rat mGlu1; type: cell-based
[2] = In vitro intrinsic and hepatic clearance, human; type: in vitro ADME
[3] = In vitro intrinsic and hepatic clearance, rat; type: in vitro ADME
[4] = Plasma free fraction, human plasma; type: in vitro ADME
[5] = Plasma free fraction, rat plasma; type: in vitro ADME
[6] = Ex vivo metabolism/stability in human plasma; type: in vitro ADME; details: 10 μM incubation, 37 °C, 4 h, mass spectrometry
Summary of the method: (§1)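 Test compound at 10 μM incubation concentration in rat or human plasma at 37 °C. Samples were taken at 0 and 4 h and analysed by mass spectrometry for remaining parent and for metabolites formed.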

[7] = Ex vivo metabolism/stability in rat plasma; type: in vitro ADME; details: 10 μM incubation, 37 °C, 4 h, mass spectrometry
Summary of the method: as §1

Male C57Bl/6 mice = experiment: Behavioral convulsions, modified Racine score; type: in vivo; details: for behavioral convulsions (modified Racine score 0–5): 10% Tween 80, monitored 3 h, n = 3
Summary of the method: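 Male C57Bl/6 mice (25–30 g) got a single ip dose of test compound (100 mg/kg) or a reference mGlu5 ago-PAM (1 or 3 mg/kg). Behavior was watched continuously for 3 h and convulsions were scored on a modified Racine scale (0–5).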

mGlu2 = experiment: Standard fold-shift selectivity assay; type: cell-based; details: 10 μM compound
[8] = tested on: human mGlu1 mutant receptors (P729T, A683E, Y632H, P1014S); type: cell-based; details: noted at compound concentrations above 1 μM
[9] = tested on: CA3 pyramidal cell body layer in a mouse hippocampal slice preparation; experiment: Extracellular recording of spontaneous spike
Summary of the method: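 Hippocampal slices with extracellular recording from the CA3 pyramidal cell body layer. Frequency of spontaneous activity was tracked before, during and after bath application and washout of test compound (10 μM) or DHPG (50 μM, positive control). Each was compared with baseline by paired t test, n = 6 per treatment.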

human mGlu1 WT receptor [10] = molecular target: T1, human mGlu1 WT receptor; experiment: Fold-shift of glutamate concentration-response curve, human mGlu1 WT cells; type: cell-based; details: 10 μM compound
Rat iv PK = type: in vivo; details: rat iv PK (0.2 mg/kg)

T1 sequence (Q13255 19-1194): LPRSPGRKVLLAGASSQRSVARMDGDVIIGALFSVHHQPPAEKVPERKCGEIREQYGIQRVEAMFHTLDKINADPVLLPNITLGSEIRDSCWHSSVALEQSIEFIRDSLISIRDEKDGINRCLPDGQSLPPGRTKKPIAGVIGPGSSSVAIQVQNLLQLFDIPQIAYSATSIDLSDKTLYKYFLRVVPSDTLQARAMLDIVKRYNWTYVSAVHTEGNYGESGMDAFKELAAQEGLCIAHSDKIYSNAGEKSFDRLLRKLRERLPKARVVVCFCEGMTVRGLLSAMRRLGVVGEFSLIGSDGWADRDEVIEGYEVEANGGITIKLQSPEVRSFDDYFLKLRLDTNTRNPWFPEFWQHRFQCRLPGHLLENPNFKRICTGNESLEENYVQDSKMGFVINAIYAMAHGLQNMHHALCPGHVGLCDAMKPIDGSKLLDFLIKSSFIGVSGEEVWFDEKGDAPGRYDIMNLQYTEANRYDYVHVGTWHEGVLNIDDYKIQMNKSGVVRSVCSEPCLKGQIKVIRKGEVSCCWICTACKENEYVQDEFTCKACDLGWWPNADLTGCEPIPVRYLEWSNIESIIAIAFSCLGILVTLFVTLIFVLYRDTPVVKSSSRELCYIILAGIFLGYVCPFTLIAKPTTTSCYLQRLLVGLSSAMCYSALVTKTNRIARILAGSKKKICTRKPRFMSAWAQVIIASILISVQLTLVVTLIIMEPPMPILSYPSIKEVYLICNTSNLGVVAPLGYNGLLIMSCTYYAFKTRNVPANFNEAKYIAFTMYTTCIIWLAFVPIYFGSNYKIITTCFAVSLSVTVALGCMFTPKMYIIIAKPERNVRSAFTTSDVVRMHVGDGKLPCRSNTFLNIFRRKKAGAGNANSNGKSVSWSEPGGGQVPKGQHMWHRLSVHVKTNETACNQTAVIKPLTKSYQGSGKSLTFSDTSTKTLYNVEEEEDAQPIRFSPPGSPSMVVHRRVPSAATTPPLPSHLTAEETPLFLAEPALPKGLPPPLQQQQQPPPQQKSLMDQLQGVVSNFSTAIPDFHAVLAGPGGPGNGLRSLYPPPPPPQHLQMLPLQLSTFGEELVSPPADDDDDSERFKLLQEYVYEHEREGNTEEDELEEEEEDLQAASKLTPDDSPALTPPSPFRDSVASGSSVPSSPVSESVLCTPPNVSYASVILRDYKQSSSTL
Chain of rat mGlu1 WT receptors (P23385 19-1199): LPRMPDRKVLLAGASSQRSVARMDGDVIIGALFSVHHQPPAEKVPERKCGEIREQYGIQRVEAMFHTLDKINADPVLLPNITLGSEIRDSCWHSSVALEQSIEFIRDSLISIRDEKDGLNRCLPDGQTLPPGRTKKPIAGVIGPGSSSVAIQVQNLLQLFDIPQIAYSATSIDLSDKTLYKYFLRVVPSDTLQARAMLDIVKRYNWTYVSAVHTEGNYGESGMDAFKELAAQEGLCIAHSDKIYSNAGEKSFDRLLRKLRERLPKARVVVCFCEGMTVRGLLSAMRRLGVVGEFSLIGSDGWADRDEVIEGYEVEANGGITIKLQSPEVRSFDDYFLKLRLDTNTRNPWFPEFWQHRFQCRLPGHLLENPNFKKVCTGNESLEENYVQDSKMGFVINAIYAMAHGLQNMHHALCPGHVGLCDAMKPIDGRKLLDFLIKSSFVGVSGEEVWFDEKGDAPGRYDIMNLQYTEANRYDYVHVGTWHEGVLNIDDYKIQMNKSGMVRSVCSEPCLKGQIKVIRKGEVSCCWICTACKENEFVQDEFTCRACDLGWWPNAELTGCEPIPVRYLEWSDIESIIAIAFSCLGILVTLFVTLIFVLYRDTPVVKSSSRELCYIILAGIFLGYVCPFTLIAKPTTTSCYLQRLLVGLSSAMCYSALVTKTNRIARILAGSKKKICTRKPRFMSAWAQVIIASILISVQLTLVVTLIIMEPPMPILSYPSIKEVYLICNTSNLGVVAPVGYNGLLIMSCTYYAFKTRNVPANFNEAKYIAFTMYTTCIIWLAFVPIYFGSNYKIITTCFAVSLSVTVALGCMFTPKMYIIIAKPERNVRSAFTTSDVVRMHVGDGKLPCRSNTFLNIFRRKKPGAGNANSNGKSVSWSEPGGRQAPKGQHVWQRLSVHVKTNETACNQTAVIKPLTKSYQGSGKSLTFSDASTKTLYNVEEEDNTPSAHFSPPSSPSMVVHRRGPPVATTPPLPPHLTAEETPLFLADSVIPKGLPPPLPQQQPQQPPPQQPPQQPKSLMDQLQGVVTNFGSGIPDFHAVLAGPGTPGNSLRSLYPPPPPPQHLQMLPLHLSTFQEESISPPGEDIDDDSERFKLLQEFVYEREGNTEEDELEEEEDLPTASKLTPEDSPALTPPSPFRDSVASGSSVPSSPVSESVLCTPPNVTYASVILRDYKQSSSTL
Chain of hmGlu4 (Q14833 33-912): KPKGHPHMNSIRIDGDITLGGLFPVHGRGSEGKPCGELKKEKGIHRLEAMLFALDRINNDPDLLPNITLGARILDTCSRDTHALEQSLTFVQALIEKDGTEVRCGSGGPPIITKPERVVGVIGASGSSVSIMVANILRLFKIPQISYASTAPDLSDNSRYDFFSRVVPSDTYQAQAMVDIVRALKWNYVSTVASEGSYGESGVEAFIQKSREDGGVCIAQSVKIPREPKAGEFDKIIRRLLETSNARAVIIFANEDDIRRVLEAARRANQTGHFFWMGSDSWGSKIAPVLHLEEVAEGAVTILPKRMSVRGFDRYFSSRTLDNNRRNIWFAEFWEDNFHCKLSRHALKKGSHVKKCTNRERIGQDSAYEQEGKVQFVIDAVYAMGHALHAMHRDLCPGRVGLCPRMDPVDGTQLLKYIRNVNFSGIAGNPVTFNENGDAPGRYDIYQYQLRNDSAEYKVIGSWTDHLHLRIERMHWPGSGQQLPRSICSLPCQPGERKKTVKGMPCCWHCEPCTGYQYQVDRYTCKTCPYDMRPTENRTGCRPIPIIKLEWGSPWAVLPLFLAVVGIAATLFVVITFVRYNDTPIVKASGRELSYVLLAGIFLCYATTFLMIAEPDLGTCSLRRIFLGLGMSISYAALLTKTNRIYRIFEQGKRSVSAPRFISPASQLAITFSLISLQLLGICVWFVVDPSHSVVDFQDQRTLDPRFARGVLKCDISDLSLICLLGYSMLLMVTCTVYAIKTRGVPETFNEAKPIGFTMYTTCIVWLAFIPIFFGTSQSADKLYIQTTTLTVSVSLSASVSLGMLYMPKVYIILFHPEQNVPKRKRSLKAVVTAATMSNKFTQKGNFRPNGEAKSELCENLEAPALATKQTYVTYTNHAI

SMILES: O=C(Nc1ccc(N2C(=O)c3ccccc3C2=O)c(Cl)c1)c1cnco1 [9d]
- mGlu1 PAM activity in words (human mGlu1 WT receptor [1]): inactive

SMILES: O=C(Nc1ccc(N2C(=O)c3ccccc3C2=O)c(Cl)c1)c1ncco1 [9e]
- mGlu1 PAM activity in words (human mGlu1 WT receptor [1]): inactive

SMILES: O=C(Nc1ccc(N2C(=O)c3ccccc3C2=O)c(Cl)c1)c1cncs1 [9i]
- mGlu1 PAM activity in words (human mGlu1 WT receptor [1]): inactive

SMILES: O=C(Nc1ccc(N2C(=O)c3ccccc3C2=O)c(Cl)c1)C1CCCO1 (stereo not drawn) [9n]
- mGlu1 PAM activity in words (human mGlu1 WT receptor [1]): inactive

SMILES: O=C(Nc1ccc(N2C(=O)c3ccccc3C2=O)c(Cl)c1)c1cc2ccccc2o1 [10m]
- mGlu1 PAM activity in words (human mGlu1 WT receptor [1]): inactive

SMILES: O=C(Nc1ccc(N2C(=O)c3ccccc3C2=O)c(Cl)c1)c1coc2ccccc12 [10n]
- mGlu1 PAM activity in words (human mGlu1 WT receptor [1]): inactive

SMILES: Cc1ccoc1C(=O)Nc1ccc(N2C(=O)c3cccc(Cl)c3C2=O)c(Cl)c1 [17c, N-(3-Chloro-4-(4-chloro-1,3-dioxoisoindolin-2-yl)phenyl)-3-methylfuran-2-carboxamide]
- hmGlu4 pEC50 (±SEM) (hmGlu4): 5.94 ± 0.22

SMILES: Cc1ccoc1C(=O)Nc1ccc(N2C(=O)c3ccc(Cl)cc3C2=O)c(Cl)c1 [17d, N-(3-Chloro-4-(5-chloro-1,3-dioxoisoindolin-2-yl)phenyl)-3-methylfuran-2-carboxamide]
- rat mGlu1 pEC50 (rat mGlu1 WT receptors): 6.95 ± 0.13
- human CLINT [2]: 2.90 mL/min/kg
- rat CLHEP [3]: 17.2 mL/min/kg
- rat CLINT [3]: 22.8 mL/min/kg
- human fu plasma [4]: unstable
- rat fu plasma [5]: unstable
- parent compound remaining in human plasma [6]: no parent 17d remains
- parent compound remaining in rat plasma [7]: no parent 17d remains
- behavioral convulsions (modified Racine score 0–5) (Male C57Bl/6 mice; 100 mg/kg ip): no measurable behavioral disturbances at any time point; also recorded: no adverse effects

SMILES: Cc1ccoc1C(=O)Nc1ccc(N2C(=O)c3cccc(F)c3C2=O)c(Cl)c1 [17e, N-(3-Chloro-4-(4-fluoro-1,3-dioxoisoindolin-2-yl)phenyl)-3-methylfuran-2-carboxamide]
- hmGlu4 pEC50 (±SEM) (hmGlu4): 5.95 ± 0.16
- fold shift of glutamate CRC at mGlu2 (mGlu2): < 2 fold
- ago-PAM activity across all four mutants [8]: ≤ 40%
- human CLHEP [2]: 2.70 mL/min/kg
- human CLINT [2]: 3.10 mL/min/kg
- rat CLHEP [3]: 52.3 mL/min/kg
- rat CLINT [3]: 207 mL/min/kg
- induction of epileptiform activity in CA3 ([9]; 10 μM bath application): did not induce epileptiform activity; also recorded: does not induce epileptiform activity
- behavioral convulsions (modified Racine score 0–5) (Male C57Bl/6 mice; 100 mg/kg ip): no measurable behavioral disturbances at any time point; also recorded: no adverse effects

SMILES: Cc1ccoc1C(=O)Nc1ccc(N2C(=O)c3ccc(F)cc3C2=O)c(Cl)c1 [17f, N-(3-Chloro-4-(5-fluoro-1,3-dioxoisoindolin-2-yl)phenyl)-3-methylfuran-2-carboxamide]
- agonism at the highest concentration (human mGlu1 WT receptor [10]): < 20%

SMILES: Cc1ccoc1C(=O)Nc1ccc(N2C(=O)c3ccncc3C2=O)c(Cl)c1 [17g, N-(3-Chloro-4-(1,3-dioxo-1,3-dihydro-2H-pyrrolo[3,4-c]-pyridin-2-yl)phenyl)-3-methylfuran-2-carboxamide]
- rat mGlu1 pEC50 (rat mGlu1 WT receptors): 6.95 ± 0.15
- human CLINT [2]: 167 mL/min/kg
- rat CLHEP [3]: 59.7 mL/min/kg
- rat CLINT [3]: 405 mL/min/kg
- human fu plasma [4]: unstable
- CLp (Rat iv PK): 382 mL/min/kg
- clearance (Rat iv PK; rat, plasma, iv, 0.2 mg/kg, CLp): 283 mL/min/kg
- behavioral convulsions (modified Racine score 0–5) (Male C57Bl/6 mice; 100 mg/kg ip): no measurable behavioral disturbances at any time point; also recorded: no adverse effects

SMILES: N[C@H](C(=O)O)c1cc(O)cc(O)c1 [DHPG, S-3,5-dihydroxyphe-nylglycine, reference compound]
- induction of epileptiform activity in CA3 ([9]; 50 μM, positive control): induced marked epileptiform activity

SMILES: O=C(Nc1nc(C(F)(F)F)co1)C1c2ccccc2Oc2ccccc21 [compound 5, reference compound]
- human CLINT [2]: 262 mL/min/kg
- rat CLHEP [3]: 63.3 mL/min/kg
- rat CLINT [3]: 661 mL/min/kg
- behavioral convulsions (modified Racine score 0–5) (Male C57Bl/6 mice; 100 mg/kg ip): no adverse effects

SMILES: O=C(Nc1ccc(N2C(=O)c3cccc(Cl)c3C2=O)c(Cl)c1)c1ncccc1Cl [compound 8, reference compound]
- human CLINT [2]: 17.2 mL/min/kg
- rat CLINT [3]: 39.9 mL/min/kg
- human fu plasma [4]: unstable
- rat fu plasma [5]: unstable

SMILES: C[C@@H](NC(=O)c1ccc(C#Cc2cccc(F)c2)cn1)C(C)(C)O [compound 18, (R)-5-((3-fluorophenyl)ethynyl)-N-(3-hydroxy-3-methylbutan-2-yl)picolinamide, reference compound]
- time of peak convulsion responses after administration (Male C57Bl/6 mice; 1 or 3 mg/kg ip): approximately 5 min
- behavioral convulsions (modified Racine score 0–5) (Male C57Bl/6 mice; 1 or 3 mg/kg ip): severe, dose-dependent behavioral manifestations of seizure activity; also recorded: Severe, dose-dependent behavioral convulsions
